Assay [1] relates to L1210. As to the kind of experiment: Inhibition of murine leukemia L1210 cell growth. The class given is functional. To be noted: Mus musculus. The gist of the method: (§1)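 Murine L1210 leukemia cells; MIC50 is the concentration reducing cell growth, or incorporation of [methyl-3H]dThd into TCA-insoluble material (DNA synthesis), by 50%. Average of at least three separate experiments.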

Assay [2] deals with Mammalian orthoreovirus 1. As to the kind of experiment: Minimum inhibitory concentration required to reduce reo virus type 1 induced cytopathogenicity by 50%. The class given is functional.
Assay [3] concerns Human respirovirus 3. As to the kind of experiment: Minimum inhibitory concentration required to reduce parainfluenza type 3 induced cytopathogenicity by 50%. The class given is functional.
In assay [4] the test system is Vero. As to the kind of experiment: Minimum cytotoxic concentration required to cause a microscopically detectable alteration of normal cell morphology in Vero cells. The class given is functional, Chlorocebus sabaeus. The method in brief:
(§2)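 Cytotoxicity read microscopically as the minimum concentration producing a detectable alteration of normal cell morphology, in PRK, HeLa or Vero cell cultures. Average of two to three separate experiments.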

Assay [5] deals with L1210. As to the kind of experiment: Minimum inhibitory concentration required to reduce incorporation of [methyl-3H]dThd into TCA-insoluble material from murine leukemia L1210 cells. The class given is functional. The note with it: Mus musculus. The method in brief: as §1
Assay [6] relates to Sindbis virus. As to the kind of experiment: Minimum inhibitory concentration required to reduce sindbis virus induced cytopathogenicity by 50%. The class given is functional. In general terms: Protection from cytopathic effect is a common read-out in antiviral testing.
Assay [7] deals with Coxsackievirus B4. As to the kind of experiment: Minimum inhibitory concentration required to reduce Coxsackie virus type B-4-induced cytopathogenicity by 50%. The class given is functional.
Assay [8] relates to Measles morbillivirus. As to the kind of experiment: Minimum inhibitory concentration required to reduce measles virus induced cytopathogenicity by 50%. The class given is functional.
The subject of assay [9] is Vesicular stomatitis virus. As to the kind of experiment: Minimum inhibitory concentration required to reduce vesicular stomatitis virus (VSV) induced cytopathogenicity by 50%. The class given is functional.
For assay [10], the system named is Vesicular stomatitis virus. As to the kind of experiment: Minimum inhibitory concentration required to reduce Vesicular stomatitis virus (VSV) induced cytopathogenicity by 50%. The class given is functional.
In assay [11] the test system is Poliovirus 1. As to the kind of experiment: Minimum inhibitory concentration required to reduce Polio virus type 1 induced cytopathogenicity by 50%. The class given is functional. The note with it: Enterovirus C.
The test system of assay [12] is HeLa. As to the kind of experiment: Minimum cytotoxic concentration required to cause a microscopically detectable alteration of normal cell morphology in Hela cells. The class given is functional, Homo sapiens. The method in brief:
as §2

Assay [13] has as its system L1210. As to the kind of experiment: Minimum inhibitory concentration required to reduce incorporation of [4,5-3H]leucine into TCA-insoluble material from murine leukemia L1210 cells. The class given is functional. To be noted: Mus musculus. The gist of the method:
(§3)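 Murine L1210 leukemia cells were exposed to compound and incorporation of [4,5-3H]leucine (protein) or [5-3H]Urd (RNA) into TCA-insoluble material was measured. MIC50 is the concentration reducing incorporation by 50%. Values are averages of at least three separate experiments.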

Assay [14] has as its system Human alphaherpesvirus 2. As to the kind of experiment: Minimum inhibitory concentration required to reduce Herpes simplex virus type 2 (HSV-2 strain G) induced cytopathogenicity by 50%. The class given is functional.
The species named for assay [15] is Oryctolagus cuniculus. As to the kind of experiment: Minimum cytotoxic concentration required to cause a microscopically detectable alteration of normal cell morphology in primary rabbit kidney cells. The class given is functional. The method in brief: as §2
The test system of assay [16] is Human alphaherpesvirus 1. As to the kind of experiment: Minimum inhibitory concentration required to reduce Herpes simplex virus type 1 (HSV-1, strain KOS) induced cytopathogenicity by 50%. The class given is functional.
Assay [17] relates to L1210. As to the kind of experiment: Minimum inhibitory concentration required to reduce incorporation of [5-3H]-Urd into TCA-insoluble material from murine leukemia L1210 cells. The class given is functional. The note with it: Mus musculus. The method in brief:
as §3

In brackets after ≈: the same amount, converted by molar mass.

On to `N#Cc1cn(C2OC(CO)CC2O)c2ncnc(N)c12` (configuration not stated), for which the MIC50 in assay [1] is 0.02 µg/mL (≈ 0.0727 µM); in assay [2], 0.7 µg/mL (≈ 2.54 µM); in [3] it was 0.4 µg/mL (≈ 1.45 µM); in assay [5], 93 µg/mL (≈ 338 µM); in assay [6], 0.7 µg/mL (≈ 2.54 µM); in [7] it was more than 1 µg/mL. In addition, the MIC50 was 0.7 µg/mL (≈ 2.54 µM) in assay [7] (Enterovirus B, read-out: MIC50); more than 1 µg/mL in assay [8]; more than 1 µg/mL in assay [9]; more than 1 µg/mL in [10]; more than 1 µg/mL in assay [11]; 0.113 µg/mL (≈ 0.411 µM) in [13]. Moreover, the results for the MIC50 in [14], in assay [16] and in assay [17] were more than 0.4 µg/mL, more than 0.4 µg/mL and 0.16 µg/mL (≈ 0.581 µM), respectively. The MTC in assay [4], in assay [12] and in [15] was 1 µg/mL throughout.

With `N#Cc1cn([C@@H]2O[C@H](CO)[C@@H](O)[C@@H]2O)c2ncnc(N)c12`, the MIC50 was 2 µg/mL (≈ 6.87 µM) in assay [1]; more than 10 µg/mL in [2]; more than 10 µg/mL in assay [3]; 14 µg/mL (≈ 48.1 µM) in assay [5]; more than 10 µg/mL in [6]; more than 10 µg/mL in assay [7] (Enterovirus B, read-out: MIC50). Moreover, the MIC50 in [8] was more than 10 µg/mL; in assay [9], more than 10 µg/mL; in assay [10], more than 10 µg/mL; in assay [11] it was more than 10 µg/mL; in [13] it was 4.8 µg/mL (≈ 16.5 µM); in [14] it was 2 µg/mL (≈ 6.87 µM). Also, the values for the MIC50 in [16] and in assay [17] were 7 µg/mL (≈ 24 µM) and 10.3 µg/mL (≈ 35.4 µM), respectively. The MTC in assay [4], in assay [12] and in [15] was 10 µg/mL each time.

`Nc1ncnc2c1ccn2[C@@H]1O[C@H](CO)[C@@H](O)[C@@H]1O`: the MIC50 is 7 µg/mL (≈ 26.3 µM) in [1]; more than 400 µg/mL in [2]; 300 µg/mL (≈ 1130 µM) in assay [3]; 32 µg/mL (≈ 120 µM) in assay [5]; more than 400 µg/mL in assay [6]; more than 400 µg/mL in assay [7] (Enterovirus B, read-out: MIC50). Besides, the MIC50 in assay [8] was more than 400 µg/mL; in assay [9], more than 400 µg/mL; in assay [10], more than 350 µg/mL; in assay [11], more than 400 µg/mL; in assay [13], 151 µg/mL (≈ 567 µM); in [14] it was 40 µg/mL (≈ 150 µM). The values for the MIC50 in [16] and in assay [17] were 125 µg/mL (≈ 469 µM) and 237 µg/mL (≈ 890 µM), respectively. Besides, the MTC in assay [4], in [12] and in [15] was more than 400 µg/mL in each case.

As to `Nc1ncnc2c1ccn2[C@@H]1O[C@H](CO)[C@@H](O)[C@H]1O` [TUBERCIDIN], the MIC50 was 0.04 µg/mL (≈ 0.15 µM) in [1]; 0.04 µg/mL (≈ 0.15 µM) in assay [2]; 0.07 µg/mL (≈ 0.263 µM) in assay [3]; 5.4 µg/mL (≈ 20.3 µM) in [5]; 0.2 µg/mL (≈ 0.751 µM) in assay [6]; 0.07 µg/mL (≈ 0.263 µM) in assay [7]. For the same compound, the MIC50 in assay [7] (Enterovirus B, read-out: MIC50) was determined as 0.07 µg/mL (≈ 0.263 µM); in assay [8], 0.3 µg/mL (≈ 1.13 µM); in [9] it was 0.02 µg/mL (≈ 0.0751 µM); in assay [10] it was 0.01 µg/mL (≈ 0.0376 µM); in [11] it was 0.02 µg/mL (≈ 0.0751 µM); in [13], 0.173 µg/mL (≈ 0.65 µM). Further, the MIC50 in assay [14] came to 0.1 µg/mL (≈ 0.376 µM); in [16], 0.1 µg/mL (≈ 0.376 µM); in assay [17], 0.29 µg/mL (≈ 1.09 µM). For the same compound, the MTC in assay [4], in assay [12] and in assay [15] was 0.4 µg/mL each time.

Regarding `Nc1ncnc2c([C@H]3C[C@H](O)[C@@H](CO)O3)n[nH]c12`, the MIC50 in assay [1] is 867 µg/mL (≈ 3450 µM); in assay [2] it was more than 400 µg/mL; in assay [3], more than 400 µg/mL; in [5], more than 1000 µg/mL; in assay [6] it was more than 400 µg/mL; in assay [7] (Enterovirus B, read-out: MIC50), more than 400 µg/mL. For the same compound, the MIC50 in assay [8] was more than 400 µg/mL; in assay [9], more than 400 µg/mL; in assay [10], more than 400 µg/mL; in [11], more than 400 µg/mL; in assay [13] it was more than 1000 µg/mL; in assay [14] it was more than 400 µg/mL. Besides, the MIC50 in assay [16] is more than 400 µg/mL; in assay [17], more than 100 µg/mL. Further, the MTC in assay [4], in assay [12] and in assay [15] was more than 400 µg/mL in each case.

The values above are taken from ChEMBL document CHEMBL1123899, “Nucleic acid related compounds. 51. Synthesis and biological properties of sugar-modified analogues of the nucleoside antibiotics tubercidin, toyocamycin, sangivamycin, and formycin” (1987).
